Measured values from ChEMBL document CHEMBL1926550, “Synthesis and antibacterial activity of naphthyridone derivatives containing mono/difluoro-methyloxime pyrrolidine scaffolds” (2012).
≈ marks a conversion by molar mass, not a printed value.

Tests used:
Type in all cases: functional
[1] = system: Escherichia coli; assay: Antibacterial activity against Escherichia coli 10-1 after 18 hrs by two fold serial dilution method; conditions: 10-1, 18 h
Procedure, shortened: (§1)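 Agar two-fold serial dilution in melted Mueller-Hinton agar, final concentrations 128 down to 0.008 μg/mL. Plates inoculated with 10⁴ cfu and incubated at 35 °C for 18 h. MIC taken as the lowest concentration giving no visible growth on the plate.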

[2] = system: Escherichia coli; assay: Antibacterial activity against Escherichia coli 10-2 after 18 hrs by two fold serial dilution method; conditions: 10-2, 18 h; procedure, shortened: as §1
[3] = system: Escherichia coli; assay: Antibacterial activity against Escherichia coli 10-3 after 18 hrs by two fold serial dilution method; conditions: 10-3, 18 h; procedure, shortened: as §1
[4] = system: Klebsiella pneumoniae; assay: Antibacterial activity against Klebsiella pneumoniae 09-2 after 18 hrs by two fold serial dilution method; conditions: 09-2, 18 h; procedure, shortened: as §1
[5] = system: Klebsiella pneumoniae; assay: Antibacterial activity against Klebsiella pneumoniae 10-1 after 18 hrs by two fold serial dilution method; conditions: 10-1, 18 h; procedure, shortened: as §1
[6] = system: Klebsiella pneumoniae; assay: Antibacterial activity against Klebsiella pneumoniae 10-3 after 18 hrs by two fold serial dilution method; conditions: 10-3, 18 h; procedure, shortened: as §1
[7] = system: Pseudomonas aeruginosa; assay: Antibacterial activity against Pseudomonas aeruginosa ATCC 27853 after 18 hrs by two fold serial dilution method; conditions: ATCC 27853, 18 h; procedure, shortened: as §1
[8] = system: Pseudomonas aeruginosa; assay: Antibacterial activity against Pseudomonas aeruginosa 10-1 after 18 hrs by two fold serial dilution method; conditions: 10-1, 18 h; procedure, shortened: as §1
[9] = system: Pseudomonas aeruginosa; assay: Antibacterial activity against Pseudomonas aeruginosa 10-2 after 18 hrs by two fold serial dilution method; conditions: 10-2, 18 h; procedure, shortened: as §1
[10] = system: Pseudomonas aeruginosa; assay: Antibacterial activity against Pseudomonas aeruginosa 10-3 after 18 hrs by two fold serial dilution method; conditions: 10-3, 18 h; procedure, shortened: as §1
[11] = system: Enterococcus faecium; assay: Antibacterial activity against Enterococcus faecium 09-1 after 18 hrs by two fold serial dilution method; conditions: 09-1, 18 h; procedure, shortened: as §1
[12] = system: Staphylococcus aureus; assay: Antibacterial activity against Staphylococcus aureus ATCC 25923 after 18 hrs by two fold serial dilution method; conditions: ATCC 25923, 18 h; procedure, shortened: as §1
[13] = system: Staphylococcus aureus; assay: Antibacterial activity against methicillin-resistant Staphylococcus aureus 10-1 after 18 hrs by two fold serial dilution method; conditions: 10-1, 18 h
Procedure, shortened: (§2)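 Agar two-fold serial dilution in melted Mueller-Hinton agar, 128 to 0.008 μg/mL. Plates inoculated with 10⁴ cfu, incubated 35 °C for 18 h. MIC taken as lowest concentration giving no visible growth on the plate.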

[14] = system: Staphylococcus aureus; assay: Antibacterial activity against methicillin-resistant Staphylococcus aureus 10-2 after 18 hrs by two fold serial dilution method; conditions: 10-2, 18 h; procedure, shortened: as §2
[15] = system: Staphylococcus aureus; assay: Antibacterial activity against methicillin-resistant Staphylococcus aureus 10-3 after 18 hrs by two fold serial dilution method; conditions: 10-3, 18 h; procedure, shortened: as §2
[16] = system: Staphylococcus aureus; assay: Antibacterial activity against methicillin-resistant Staphylococcus aureus 10-4 after 18 hrs by two fold serial dilution method; conditions: 10-4, 18 h; procedure, shortened: as §2
[17] = system: Staphylococcus aureus; assay: Antibacterial activity against methicillin-sensitive Staphylococcus aureus 10-1 after 18 hrs by two fold serial dilution method; conditions: 10-1, 18 h; procedure, shortened: as §1
[18] = system: Staphylococcus aureus; assay: Antibacterial activity against methicillin-sensitive Staphylococcus aureus 10-2 after 18 hrs by two fold serial dilution method; conditions: 10-2, 18 h; procedure, shortened: as §1
[19] = system: Staphylococcus aureus; assay: Antibacterial activity against methicillin-sensitive Staphylococcus aureus 10-3 after 18 hrs by two fold serial dilution method; conditions: 10-3, 18 h; procedure, shortened: as §1
[20] = system: Staphylococcus aureus; assay: Antibacterial activity against methicillin-sensitive Staphylococcus aureus 10-4 after 18 hrs by two fold serial dilution method; conditions: 10-4, 18 h; procedure, shortened: as §1
[21] = system: Staphylococcus aureus; assay: Antibacterial activity against methicillin-sensitive Staphylococcus aureus 10-5 after 18 hrs by two fold serial dilution method; conditions: 10-5, 18 h; procedure, shortened: as §1
[22] = system: Staphylococcus aureus; assay: Antibacterial activity against methicillin-sensitive Staphylococcus aureus 10-6 after 18 hrs by two fold serial dilution method; conditions: 10-6, 18 h; procedure, shortened: as §1
[23] = system: Staphylococcus epidermidis; assay: Antibacterial activity against methicillin-resistant Staphylococcus epidermidis 10-1 after 18 hrs by two fold serial dilution method; conditions: 10-1, 18 h; procedure, shortened: as §2
[24] = system: Staphylococcus epidermidis; assay: Antibacterial activity against methicillin-resistant Staphylococcus epidermidis 10-2 after 18 hrs by two fold serial dilution method; conditions: 10-2, 18 h; procedure, shortened: as §2
[25] = system: Staphylococcus epidermidis; assay: Antibacterial activity against methicillin-sensitive Staphylococcus epidermidis 10-1 after 18 hrs by two fold serial dilution method; conditions: 10-1, 18 h; procedure, shortened: as §1
[26] = system: Staphylococcus epidermidis; assay: Antibacterial activity against methicillin-sensitive Staphylococcus epidermidis 10-2 after 18 hrs by two fold serial dilution method; conditions: 10-2, 18 h; procedure, shortened: as §1
[27] = system: Streptococcus pneumoniae; assay: Antibacterial activity against Streptococcus pneumoniae 10-1 after 18 hrs by two fold serial dilution method; conditions: 10-1, 18 h; procedure, shortened: as §1
[28] = system: Enterococcus faecium; assay: Antibacterial activity against Enterococcus faecium 09-2 after 18 hrs by two fold serial dilution method; conditions: 09-2, 18 h; procedure, shortened: as §1
[29] = system: Enterococcus faecium; assay: Antibacterial activity against Enterococcus faecium 09-3 after 18 hrs by two fold serial dilution method; conditions: 09-3, 18 h; procedure, shortened: as §1
[30] = system: Enterococcus faecium; assay: Antibacterial activity against Enterococcus faecium 09-4 after 18 hrs by two fold serial dilution method; conditions: 09-4, 18 h; procedure, shortened: as §1
[31] = system: Enterococcus faecium; assay: Antibacterial activity against Enterococcus faecium 09-5 after 18 hrs by two fold serial dilution method; conditions: 09-5, 18 h; procedure, shortened: as §1
[32] = system: Enterococcus faecium; assay: Antibacterial activity against Enterococcus faecium 09-6 after 18 hrs by two fold serial dilution method; conditions: 09-6, 18 h; procedure, shortened: as §1
[33] = system: Enterococcus faecalis; assay: Antibacterial activity against Enterococcus faecalis 09-1 after 18 hrs by two fold serial dilution method; conditions: 09-1, 18 h; procedure, shortened: as §1
[34] = system: Enterococcus faecalis; assay: Antibacterial activity against Enterococcus faecalis 09-2 after 18 hrs by two fold serial dilution method; conditions: 09-2, 18 h; procedure, shortened: as §1
[35] = system: Escherichia coli; assay: Antibacterial activity against Escherichia coli ATCC 25922 after 18 hrs by two fold serial dilution method; conditions: ATCC 25922, 18 h; procedure, shortened: as §1
[36] = system: Escherichia coli; assay: Antibacterial activity against Escherichia coli 09-1 after 18 hrs by two fold serial dilution method; conditions: 09-1, 18 h; procedure, shortened: as §1
[37] = system: Escherichia coli; assay: Antibacterial activity against Escherichia coli 09-2 after 18 hrs by two fold serial dilution method; conditions: 09-2, 18 h; procedure, shortened: as §1
[38] = system: Escherichia coli; assay: Antibacterial activity against Escherichia coli 09-3 after 18 hrs by two fold serial dilution method; conditions: 09-3, 18 h; procedure, shortened: as §1

SMILES: NCC1CN(c2nc3c(cc2F)c(=O)c(C(=O)O)cn3-c2ccc(F)cc2F)C/C1=N\OC(F)F (racemic)
- MIC [1]: > 128 µg/mL
- MIC [2]: 4 µg/mL (≈ 8.04 µM)
- MIC [3]: 8 µg/mL (≈ 16.1 µM)
- MIC [4]: 64 µg/mL (≈ 129 µM)
- MIC [5]: 0.25 µg/mL (≈ 0.503 µM)
- MIC [6]: 2 µg/mL (≈ 4.02 µM)
- MIC [7]: 4 µg/mL (≈ 8.04 µM)
- MIC [8]: 1 µg/mL (≈ 2.01 µM)
- MIC [9]: 128 µg/mL (≈ 257 µM)
- MIC [10]: 8 µg/mL (≈ 16.1 µM)
- MIC [11]: 32 µg/mL (≈ 64.3 µM)
- MIC [12]: 0.008 µg/mL (≈ 0.0161 µM)
- MIC [13]: 16 µg/mL (≈ 32.2 µM)
- MIC [14]: 4 µg/mL (≈ 8.04 µM)
- MIC [15]: 16 µg/mL (≈ 32.2 µM)
- MIC [16]: 16 µg/mL (≈ 32.2 µM)
- MIC [17]: 0.03 µg/mL (≈ 0.0603 µM)
- MIC [18]: 1 µg/mL (≈ 2.01 µM)
- MIC [19]: 0.015 µg/mL (≈ 0.0302 µM)
- MIC [20]: 0.008 µg/mL (≈ 0.0161 µM)
- MIC [21]: 0.015 µg/mL (≈ 0.0302 µM)
- MIC [22]: 0.015 µg/mL (≈ 0.0302 µM)
- MIC [23]: 2 µg/mL (≈ 4.02 µM)
- MIC [24]: 1 µg/mL (≈ 2.01 µM)
- MIC [25]: 32 µg/mL (≈ 64.3 µM)
- MIC [26]: 64 µg/mL (≈ 129 µM)
- MIC [27]: 0.06 µg/mL (≈ 0.121 µM)
- MIC [28]: 32 µg/mL (≈ 64.3 µM)
- MIC [29]: 16 µg/mL (≈ 32.2 µM)
- MIC [30]: 0.125 µg/mL (≈ 0.251 µM)
- MIC [31]: 32 µg/mL (≈ 64.3 µM)
- MIC [32]: 0.125 µg/mL (≈ 0.251 µM)
- MIC [33]: 8 µg/mL (≈ 16.1 µM)
- MIC [34]: 16 µg/mL (≈ 32.2 µM)
- MIC [35]: 0.008 µg/mL (≈ 0.0161 µM)
- MIC [36]: 32 µg/mL (≈ 64.3 µM)
- MIC [37]: > 128 µg/mL
- MIC [38]: 64 µg/mL (≈ 129 µM)
